Results from ChEMBL document CHEMBL1240414, “Synthesis and anticonvulsant activity of new 6-methyl-1-substituted-4,6-diazaspiro[2.4]heptane-5,7-diones” (Eur J Med Chem, 2010).
Calls of active or inactive are those of the source.

Assays:
[1] = test system: Mus musculus; assay: Anticonvulsant activity in Kunming mouse assessed as protection against maximal electroshock-induced seizures at 30 mg/kg, ip after 0.5 hrs; type: functional, organism-based; set-up: dose 30 mg/kg
[2] = test system: Mus musculus; assay: Anticonvulsant activity in Kunming mouse assessed as protection against maximal electroshock-induced seizures at 300 mg/kg, ip after 0.5 hrs; type: functional, organism-based; set-up: dose 300 mg/kg
[3] = test system: Mus musculus; assay: Anticonvulsant activity in Kunming mouse assessed as protection against maximal electroshock-induced seizures at 30 mg/kg, ip after 4 hrs; type: functional, organism-based; set-up: dose 30 mg/kg
[4] = test system: Mus musculus; assay: Anticonvulsant activity in Kunming mouse assessed as protection against maximal electroshock-induced seizures at 100 mg/kg, ip after 4 hrs; type: functional, organism-based; set-up: dose 100 mg/kg
[5] = test system: Mus musculus; assay: Anticonvulsant activity in Kunming mouse assessed as protection against subcutaneous pentylenetetrazole-induced seizures at 30 mg/kg, ip after 0.5 hrs; type: functional, organism-based; set-up: dose 30 mg/kg
In short: (§1)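 Male Kunming mice (20 ± 2.0 g) received the compound ip as a suspension in 0.5% methylcellulose at 30, 100 or 300 mg/kg, one to four mice per dose. Pentylenetetrazole in 0.9% saline was given sc at 0.5 h and 4.0 h after dosing. Protection meant no threshold seizure (one clonic spasm episode of at least 5 s). Scored as protected/tested.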

[6] = test system: Mus musculus; assay: Anticonvulsant activity in Kunming mouse assessed as protection against subcutaneous pentylenetetrazole-induced seizures at 100 mg/kg, ip after 0.5 hrs; type: functional, organism-based; set-up: dose 100 mg/kg; in short: as §1
[7] = test system: Mus musculus; assay: Anticonvulsant activity in Kunming mouse assessed as protection against subcutaneous pentylenetetrazole-induced seizures at 300 mg/kg, ip after 0.5 hrs; type: functional, organism-based; set-up: dose 300 mg/kg; in short: as §1
[8] = test system: Mus musculus; assay: Anticonvulsant activity in Kunming mouse assessed as protection against subcutaneous pentylenetetrazole-induced seizures at 30 mg/kg, ip after 4 hrs; type: functional, organism-based; set-up: dose 30 mg/kg; in short: as §1
[9] = test system: Mus musculus; assay: Anticonvulsant activity in Kunming mouse assessed as protection against subcutaneous pentylenetetrazole-induced seizures at 100 mg/kg, ip after 4 hrs; type: functional, organism-based; set-up: dose 100 mg/kg; in short: as §1
[10] = test system: Mus musculus; assay: Neurotoxicity in Kunming mouse assessed as minimum motor impairment at 30 mg/kg, ip after 0.5 hrs by rotarod test; type: toxicity, organism-based; set-up: dose 30 mg/kg, route intraperitoneal; conditions: in vivo
In short: (§2)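 Rotorod neurotoxicity in male Kunming mice (20 ± 2.0 g) given ip doses of 30, 100 or 300 mg/kg as a suspension in 0.5% methylcellulose, one to four mice per dose. Motor impairment was examined at 0.5 h and 4.0 h after injection. Reported as number of animals showing toxicity/number tested.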

[11] = test system: Mus musculus; assay: Neurotoxicity in Kunming mouse assessed as minimum motor impairment at 100 mg/kg, ip after 0.5 hrs by rotarod test; type: toxicity, organism-based; set-up: dose 100 mg/kg, route intraperitoneal; conditions: in vivo; in short: as §2
[12] = test system: Mus musculus; assay: Neurotoxicity in Kunming mouse assessed as minimum motor impairment at 300 mg/kg, ip after 0.5 hrs by rotarod test; type: toxicity, organism-based; set-up: dose 300 mg/kg, route intraperitoneal; conditions: in vivo; in short: as §2
[13] = test system: Mus musculus; assay: Neurotoxicity in Kunming mouse assessed as minimum motor impairment at 30 mg/kg, ip after 4 hrs by rotarod test; type: toxicity, organism-based; set-up: dose 30 mg/kg, route intraperitoneal; conditions: in vivo; in short: as §2
[14] = test system: Mus musculus; assay: Neurotoxicity in Kunming mouse assessed as minimum motor impairment at 100 mg/kg, ip after 4 hrs by rotarod test; type: toxicity, organism-based; set-up: dose 100 mg/kg, route intraperitoneal; conditions: in vivo; in short: as §2
[15] = test system: Mus musculus; assay: Neurotoxicity in Kunming mouse assessed as minimum motor impairment at 300 mg/kg, ip after 4 hrs by rotarod test; type: toxicity, organism-based; set-up: dose 300 mg/kg, route intraperitoneal; conditions: in vivo; in short: as §2
[16] = test system: Mus musculus; assay: Anticonvulsant activity in Kunming mouse assessed as protection against maximal electroshock-induced seizures at 300 mg/kg, ip after 4 hrs; type: functional, organism-based; set-up: dose 300 mg/kg
[17] = test system: Rattus norvegicus; assay: Anticonvulsant activity in Kunming rat assessed as protection against maximal electroshock-induced seizures at 30 mg/kg, po after 0.25 hrs; type: functional
In short: (§3)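 Male Kunming rats (250 ± 5.0 g) were dosed orally at 30 mg/kg, four rats per compound. Seizures were induced by a 150-mA corneal current for 0.2 s at 0.25, 0.5, 1, 2 and 4 h after dosing. Readout was the number of rats out of four protected against hindlimb tonic extension.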

[18] = test system: Rattus norvegicus; assay: Anticonvulsant activity in Kunming rat assessed as protection against maximal electroshock-induced seizures at 30 mg/kg, po after 0.5 hrs; type: functional; in short: as §3
[19] = test system: Rattus norvegicus; assay: Anticonvulsant activity in Kunming rat assessed as protection against maximal electroshock-induced seizures at 30 mg/kg, po after 1 hr; type: functional; in short: as §3
[20] = test system: Rattus norvegicus; assay: Anticonvulsant activity in Kunming rat assessed as protection against maximal electroshock-induced seizures at 30 mg/kg, po after 2 hrs; type: functional; in short: as §3
[21] = test system: Rattus norvegicus; assay: Anticonvulsant activity in Kunming rat assessed as protection against maximal electroshock-induced seizures at 30 mg/kg, po after 4 hrs; type: functional; in short: as §3
[22] = test system: Rattus norvegicus; assay: Neurotoxicity in Kunming rat assessed as minimum motor impairment at 30 mg/kg, po after 0.25 hrs by rotarod test; type: toxicity, organism-based; set-up: dose 30 mg/kg, route oral; conditions: in vivo
In short: (§4)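 Rotorod neurotoxicity in male Kunming rats (250 ± 5.0 g) given 30 mg/kg po, four rats per compound. Motor impairment was assessed at 0.25, 0.5, 1, 2 and 4 h after oral administration.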

[23] = test system: Rattus norvegicus; assay: Neurotoxicity in Kunming rat assessed as minimum motor impairment at 30 mg/kg, po after 0.5 hrs by rotarod test; type: functional, organism-based; set-up: dose 30 mg/kg; in short: as §4
[24] = test system: Rattus norvegicus; assay: Neurotoxicity in Kunming rat assessed as minimum motor impairment at 30 mg/kg, po after 1 hr by rotarod test; type: functional, organism-based; set-up: dose 30 mg/kg; in short: as §4
[25] = test system: Rattus norvegicus; assay: Neurotoxicity in Kunming rat assessed as minimum motor impairment at 30 mg/kg, po after 2 hrs by rotarod test; type: functional, organism-based; set-up: dose 30 mg/kg; in short: as §4
[26] = test system: Rattus norvegicus; assay: Neurotoxicity in Kunming rat assessed as minimum motor impairment at 30 mg/kg, po after 4 hrs by rotarod test; type: functional, organism-based; set-up: dose 30 mg/kg; in short: as §4
[27] = test system: Rattus norvegicus; assay: Anticonvulsant activity in Kunming rat assessed as protection against subcutaneous pentylenetetrazole-induced seizures at 30 mg/kg, po after 1 hr; type: functional
[28] = test system: Mus musculus; assay: Anticonvulsant activity in Kunming mouse assessed as protection against subcutaneous pentylenetetrazole-induced seizures at 300 mg/kg, ip after 4 hrs; type: functional, organism-based; set-up: dose 300 mg/kg; in short: as §1
[29] = test system: Mus musculus; assay: Anticonvulsant activity in Kunming mouse assessed as protection against maximal electroshock-induced seizures at 100 mg/kg, ip after 0.5 hrs; type: functional, organism-based; set-up: dose 100 mg/kg
[30] = test system: Mus musculus; assay: Anticonvulsant activity in ip dosed Kunming mouse assessed as protection against subcutaneous pentylenetetrazole-induced seizures; type: functional
In short: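 Quantitative phase-II study in groups of 10 male Kunming mice. A range of ip doses in 0.5% carboxymethyl cellulose-0.9% saline (0.1 ml) was given until at least three points fell within 10–90% seizure protection (MES or scPTZ) or minimal neurotoxicity. Rotorod toxicity was read 30 min after dosing.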

[31] = test system: Mus musculus; assay: Anticonvulsant activity in ip dosed Kunming mouse assessed as time peak effect; type: functional

| Compound | Activity [1] | Activity [2] | Activity [3] | Activity [4] | Activity [5] | Activity [6] | Activity [7] | Activity [8] | Activity [9] | Activity [10] | Activity [11] | Activity [12] | Activity [13] | Activity [14] | Activity [15] | Activity [16] | Activity [18] | Activity [22] | Activity [23] | Activity [28] | further results |
| --- | --- | --- | --- | --- | --- | --- | --- | --- | --- | --- | --- | --- | --- | --- | --- | --- | --- | --- | --- | --- | --- |
| CCC(CC)C1CC12NC(=O)N(C)C2=O (centres undefined) | inactive | Active | inactive | inactive | inactive | inactive | inactive | inactive | inactive | Non-toxic | Non-toxic | Non-toxic | Non-toxic | Non-toxic | Non-toxic |  |  |  |  |  |  |
| CN1C(=O)NC2(CC2c2ccc(F)cc2)C1=O (centres undefined) | Active |  |  | Active | Active | Active | Active | inactive |  | Non-toxic | Non-toxic | Non-toxic | Non-toxic | Non-toxic | Non-toxic | Active | 25% | Non-toxic | Not toxic |  | Activity [17]: inactive; Activity [19]: inactive; Activity [20]: 25%; Activity [21]: inactive; Activity [24]: Not toxic; Activity [25]: Not toxic; Activity [26]: Not toxic; Activity [27]: 25% |
| COc1ccc(C2CC23NC(=O)N(C)C3=O)c(OC)c1OC (centres undefined) | inactive |  | inactive | inactive | inactive |  |  | inactive |  | Non-toxic | Non-toxic | Non-toxic | Non-toxic | Non-toxic | Non-toxic | Active |  | Non-toxic | Not toxic |  | Activity [24]: Not toxic; Activity [25]: Not toxic; Activity [26]: Not toxic; Activity [27]: inactive |
| COc1ccc(C2CC23NC(=O)N(C)C3=O)cc1 (centres undefined) | inactive | Active | inactive | inactive | inactive | inactive |  | inactive | inactive | Non-toxic | Non-toxic | Non-toxic | Non-toxic | Non-toxic | Non-toxic | Active |  |  |  | inactive |  |
| CN1C(=O)NC2(CC2c2ccc(Br)cc2)C1=O (centres undefined) | inactive | Active | inactive | inactive | inactive | inactive | inactive | inactive | inactive | Non-toxic |  | Non-toxic | Non-toxic | Non-toxic |  | Active |  |  |  | inactive | Activity [29]: inactive |
| CN1C(=O)NC2(CC2c2ccccc2Cl)C1=O (centres undefined) | inactive | Active | inactive | inactive | inactive | inactive | inactive | inactive | inactive | Non-toxic |  | Toxic | Non-toxic | Non-toxic | Toxic | inactive |  |  |  | inactive |  |
| CCCCC1CC12NC(=O)N(C)C2=O (centres undefined) | Active |  |  |  | Active |  |  | inactive | inactive | Non-toxic | Non-toxic | Non-toxic | Non-toxic | Non-toxic | Non-toxic |  | inactive | Non-toxic | Not toxic |  | Activity [17]: 25%; Activity [19]: 50%; Activity [20]: inactive; Activity [21]: inactive; Activity [24]: Not toxic; Activity [25]: Not toxic; Activity [26]: Not toxic |
| O=C1NC(=O)C(c2ccccc2)(c2ccccc2)N1 [PHENYTOIN] |  |  |  |  |  |  |  |  |  |  |  |  |  |  |  |  | Active |  |  |  | ED50 [30]: > 300 mg/kg; Time [31]: 2 h |
| CN1C(=O)NC2(CC2c2ccccc2)C1=O (centres undefined) | Active |  |  |  | inactive | inactive | inactive | inactive | inactive | Non-toxic | Non-toxic | Toxic | Non-toxic | Non-toxic |  |  | 25% | Non-toxic | Not toxic | inactive | Activity [17]: inactive; Activity [19]: inactive; Activity [20]: inactive; Activity [21]: inactive; Activity [24]: Not toxic; Activity [25]: Not toxic; Activity [26]: Not toxic |
| CCC1CC12NC(=O)N(C)C2=O (centres undefined) | inactive | Active | inactive | inactive | inactive | inactive | inactive | inactive | inactive | Non-toxic | Non-toxic | Non-toxic | Non-toxic | Non-toxic |  | Active |  |  |  |  |  |
| CN1C(=O)NC2(CC2c2ccco2)C1=O (centres undefined) | inactive | Active | inactive | inactive | inactive | inactive | inactive | inactive | inactive | Toxic |  |  | Non-toxic |  |  | inactive |  |  |  | inactive | Activity [29]: inactive |
